In ChEMBL document CHEMBL1132472, “Synthesis and pharmacological evaluation of some 8-cyanopyrido[3', 2':4,5]thieno[3,2-d]triazine derivatives as inhibitors of nitric oxide and eicosanoid biosynthesis” (J Med Chem, 1999):

Assays:
[1] = target: T1, Prostaglandin G/H synthase 2 (Mus musculus) (UniProt Q05769); experiment: In vitro activity at a concentration of 10 uM against Prostaglandin G/H synthase 2
T1 sequence (whole entry): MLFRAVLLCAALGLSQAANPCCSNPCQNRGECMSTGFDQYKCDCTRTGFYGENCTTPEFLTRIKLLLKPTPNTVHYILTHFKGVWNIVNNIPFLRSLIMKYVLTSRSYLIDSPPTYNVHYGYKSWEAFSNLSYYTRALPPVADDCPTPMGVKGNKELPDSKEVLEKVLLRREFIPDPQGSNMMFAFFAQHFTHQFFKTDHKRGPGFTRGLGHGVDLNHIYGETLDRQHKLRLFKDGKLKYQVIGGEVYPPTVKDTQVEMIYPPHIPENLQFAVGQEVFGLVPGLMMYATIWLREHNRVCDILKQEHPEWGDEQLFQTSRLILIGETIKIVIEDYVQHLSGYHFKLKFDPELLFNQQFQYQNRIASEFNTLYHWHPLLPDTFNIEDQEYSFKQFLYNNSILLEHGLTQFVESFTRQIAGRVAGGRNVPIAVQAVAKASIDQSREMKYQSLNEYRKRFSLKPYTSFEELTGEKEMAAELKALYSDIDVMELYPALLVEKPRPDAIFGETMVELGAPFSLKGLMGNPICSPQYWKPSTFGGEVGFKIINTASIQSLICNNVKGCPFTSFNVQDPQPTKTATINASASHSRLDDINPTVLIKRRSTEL

[2] = target: T2, Nitric oxide synthase, inducible (Mus musculus) (UniProt P29477); experiment: In vitro activity at a concentration of 10 uM against Inducible nitric oxide synthase (iNOS)
T2 sequence (whole entry): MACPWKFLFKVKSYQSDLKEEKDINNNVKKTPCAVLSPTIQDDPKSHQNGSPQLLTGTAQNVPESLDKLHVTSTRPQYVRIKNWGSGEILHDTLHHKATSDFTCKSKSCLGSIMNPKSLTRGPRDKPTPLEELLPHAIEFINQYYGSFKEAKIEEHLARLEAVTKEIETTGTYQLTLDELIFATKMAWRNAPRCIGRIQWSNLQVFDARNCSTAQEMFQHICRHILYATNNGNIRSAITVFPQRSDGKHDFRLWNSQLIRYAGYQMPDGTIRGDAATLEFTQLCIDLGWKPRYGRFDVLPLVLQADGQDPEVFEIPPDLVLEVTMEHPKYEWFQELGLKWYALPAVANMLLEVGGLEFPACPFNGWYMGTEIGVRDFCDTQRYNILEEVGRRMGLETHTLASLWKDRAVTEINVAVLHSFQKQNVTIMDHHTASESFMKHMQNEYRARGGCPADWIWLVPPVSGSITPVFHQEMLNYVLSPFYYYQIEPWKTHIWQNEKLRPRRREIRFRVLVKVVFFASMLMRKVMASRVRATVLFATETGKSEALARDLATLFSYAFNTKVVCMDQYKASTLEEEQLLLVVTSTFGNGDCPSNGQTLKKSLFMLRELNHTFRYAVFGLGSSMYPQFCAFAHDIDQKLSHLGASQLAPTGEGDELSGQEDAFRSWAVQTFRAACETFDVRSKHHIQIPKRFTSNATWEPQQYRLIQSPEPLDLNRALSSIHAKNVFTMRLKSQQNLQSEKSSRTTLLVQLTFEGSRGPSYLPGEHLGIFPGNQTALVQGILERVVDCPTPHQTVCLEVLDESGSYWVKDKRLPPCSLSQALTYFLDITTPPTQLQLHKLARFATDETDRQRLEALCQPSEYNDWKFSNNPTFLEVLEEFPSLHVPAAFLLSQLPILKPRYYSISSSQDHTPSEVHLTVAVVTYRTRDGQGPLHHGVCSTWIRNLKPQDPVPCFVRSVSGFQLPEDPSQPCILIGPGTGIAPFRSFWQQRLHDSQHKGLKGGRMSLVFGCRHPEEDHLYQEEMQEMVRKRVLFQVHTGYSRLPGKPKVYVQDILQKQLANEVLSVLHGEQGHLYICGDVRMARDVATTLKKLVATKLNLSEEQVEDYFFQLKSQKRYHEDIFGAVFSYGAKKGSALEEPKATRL

Mus musculus [3] = organism: Mus musculus; experiment: (§1) Ability to inhibit the accumulation of PGE-2 in stimulated murine peritoneal macrophages; type: functional; parameters: concentration or dose not given beside the values
Outline: (§2)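 Mouse peritoneal macrophages were elicited by ip thioglycolate (10%) and collected by lavage 4 days later. Adherent cells were stimulated with E. coli LPS (10 µg/mL) at 37 °C for 24 h with compound or vehicle. Supernatant PGE₂ was measured by radioimmunoassay. IC50 was calculated from at least four significant concentrations (n = 6).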

Mus musculus [4] = organism: Mus musculus; experiment: (§3) Ability to inhibit the generation of NO by stimulated murine peritoneal macrophages; type: functional; parameters: concentration or dose not given beside the values
Outline: (§4)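 Thioglycolate-elicited mouse peritoneal macrophages (lavage 4 days after ip 10% thioglycolate), adhered 2 h at 37 °C in arginine (1 mM)-containing buffered medium with 10% FBS. Cells stimulated with E. coli LPS 10 µg/mL for 24 h at 37 °C with test compound or vehicle. Supernatant nitrite measured fluorimetrically. IC50 from ≥4 concentrations (n = 6). Mean ± SEM.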

[5] = target: Prostaglandin G/H synthase 1 (Homo sapiens) (UniProt P23219); experiment: In vitro activity at a concentration of 10 uM against Prostaglandin G/H synthase 1
Outline: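 Microsomes were prepared by 2000g spin for 5 min, then 100000g for 100 min, both at 4 °C. Microsomes (20 µg protein/tube) were incubated with arachidonic acid plus compound at 10 µM or vehicle. TXB₂ formed was measured by radioimmunoassay.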

Mus musculus [6] = organism: Mus musculus; experiment: as §1; type: functional; outline: as §2
Mus musculus [7] = organism: Mus musculus; experiment: as §3; type: functional, organism-based; outline: as §4
Mus musculus [8] = organism: Mus musculus; experiment: Compound was evaluated to inhibit Nitrite accumulation in simulated macrophages; type: functional
Mus musculus [9] = organism: Mus musculus; experiment: Compound was evaluated to inhibit PGE-2 accumulation in simulated macrophages; type: functional
Outline: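 Adherent thioglycolate-elicited mouse peritoneal macrophages were stimulated with E. coli LPS (10 µg/mL) for 24 h at 37 °C in the presence of compound at 10 µM or vehicle. Supernatant PGE₂ was measured by radioimmunoassay and expressed as % inhibition, mean ± SEM, n = 6-9.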

Sequence of Prostaglandin G/H synthase 1 (Homo sapiens) (P23219 whole entry): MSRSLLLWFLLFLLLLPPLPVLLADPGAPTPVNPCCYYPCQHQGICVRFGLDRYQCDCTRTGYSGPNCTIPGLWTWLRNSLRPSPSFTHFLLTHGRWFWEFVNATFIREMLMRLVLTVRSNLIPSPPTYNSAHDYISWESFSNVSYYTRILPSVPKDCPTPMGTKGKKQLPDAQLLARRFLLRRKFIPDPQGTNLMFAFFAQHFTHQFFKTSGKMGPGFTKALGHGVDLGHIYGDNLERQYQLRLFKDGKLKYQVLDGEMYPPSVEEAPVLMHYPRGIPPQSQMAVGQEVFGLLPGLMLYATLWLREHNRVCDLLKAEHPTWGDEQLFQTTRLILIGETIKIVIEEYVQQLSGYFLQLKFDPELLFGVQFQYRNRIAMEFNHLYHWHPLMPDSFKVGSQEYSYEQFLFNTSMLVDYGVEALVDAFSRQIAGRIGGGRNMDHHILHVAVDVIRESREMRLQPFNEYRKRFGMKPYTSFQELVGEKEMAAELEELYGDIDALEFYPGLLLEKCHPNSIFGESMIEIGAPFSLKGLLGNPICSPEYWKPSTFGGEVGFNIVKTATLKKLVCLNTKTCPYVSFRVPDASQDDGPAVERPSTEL

Row | SMILES | Activity ((ng of PGE2) (mg of protein)-1) [1] | Activity (pM of citrulline min-1 (mg of protein)-1) [2] | Inhibition (Mus musculus [3]) | Inhibition (Mus musculus [4]) | Activity ((ng of TXB2) (mg of protein)-1) [5] | IC50 (Mus musculus [6]) | IC50 (Mus musculus [7]) | IC50 (Mus musculus [8]) | IC50 (Mus musculus [9])
1 | N#Cc1cc2c(nc1N1CCOCC1)sc1c(N3CCNCC3)nnnc12 | 16.5 | 15.1 | 31.3% | 43.3% | 149 | – | – | – | –
2 | N#Cc1cc2c(nc1NCc1ccccc1)sc1c(N3CCOCC3)nnnc12 | – | – | 28.5% | 41.1% | – | – | – | – | –
3 | N#Cc1cc2c(nc1N1CCC(Cc3ccccc3)CC1)sc1c(Cl)nnnc12 | – | 13.1 | 57.9% | 48.8% | 128 | – | – | – | –
4 | CS(=O)(=O)Nc1ccc([N+](=O)[O-])cc1OC1CCCCC1 [NS-398] | – | – | – | – | – | 3.1 nM | – | – | –
5 | N#Cc1cc2c(nc1N1CCOCC1)sc1c(Cl)nnnc12 | – | 14 | 59.5% | 51.8% | 112 | – | – | – | –
6 | CC1CCN(c2nc3sc4c(Cl)nnnc4c3cc2C#N)CC1 | – | – | 49% | 6.1% | 130 | – | – | – | –
7 | CC(=O)c1ccc(N2CCN(c3nnnc4c3sc3nc(N5CCC(C)CC5)c(C#N)cc34)CC2)cc1 | 14.3 | 12.5 | 45.6% | 42.6% | 127 | – | – | – | –
8 | CC(=O)c1ccc(N2CCN(c3nnnc4c3sc3nc(N5CCN(Cc6ccccc6)CC5)c(C#N)cc34)CC2)cc1 | 15.8 | 13.5 | 50.1% | 51.6% | 134 | – | – | – | –
9 | N=C(N)NN [PIMAGEDINE] | – | 5.4 | – | – | – | – | 25100 nM | – | –
10 | CC1CCN(c2nnnc3c2sc2nc(N4CCOCC4)c(C#N)cc23)CC1 | 13 | 13.1 | 89.6% | 88.7% | 130 | – | – | 3400 nM | 600 nM
11 | CC(=O)c1ccc(N2CCN(c3nnnc4c3sc3nc(N5CCOCC5)c(C#N)cc34)CC2)cc1 | 16.6 | 14.2 | 34.6% | 45.6% | 142 | – | – | – | –
12 | COc1ccc2c(c1)c(CC(=O)O)c(C)n2C(=O)c1ccc(Cl)cc1 | – | – | – | – | 63.8 | – | – | – | –
13 | CN1CCN(c2nnnc3c2sc2nc(N4CCN(Cc5ccccc5)CC4)c(C#N)cc23)CC1 | 14.6 | 13.1 | 55.1% | 50.6% | 123 | – | – | – | –
14 | N#Cc1cc2c(nc1N)sc1c(Cl)nnnc12 | – | – | 1% | 13.9% | – | – | – | – | –
15 | CC(=O)c1ccc(N2CCN(c3nc4sc5c(Cl)nnnc5c4cc3C#N)CC2)cc1 | – | 14.1 | 94.5% | 44.7% | 104 | 900 nM | 11200 nM | – | –
16 | N#Cc1cc2c(nc1NCc1ccccc1)sc1c(Br)nnnc12 | – | – | 0.4% | 12.2% | – | – | – | – | –
17 | N#Cc1cc2c(nc1N1CCOCC1)sc1c(N3CCSCC3)nnnc12 | – | – | 36.1% | 31.4% | – | – | – | – | –
18 | CC1CCN(c2nc3sc4c(N5CCC(C)CC5)nnnc4c3cc2C#N)CC1 | 13.9 | 12.4 | 52.1% | 37.8% | 124 | – | – | – | –
19 | C[C@@H]1C[C@H]2[C@@H]3CCC4=CC(=O)C=C[C@]4(C)[C@@]3(F)[C@@H](O)C[C@]2(C)[C@@]1(O)C(=O)CO [DEXAMETHASONE] | – | – | – | – | – | 1 nM | 35.8 nM | – | –
20 | CN1CCN(c2nnnc3c2sc2nc(NCc4ccccc4)c(C#N)cc23)CC1 | – | – | 56.4% | 14.1% | – | – | – | – | –
